Measurements as given in ChEMBL document CHEMBL4364301 (Eur J Med Chem, 2019).

Key:
[1] = test system: LNCaP; assay: Antiproliferative activity against human LNCAP cells assessed as reduction in cell growth incubated for 96 hrs by propidium iodide based 2D monolayer assay; format: functional
Outline: (§1)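 After 24 h recovery, compound in medium or medium alone (control wells) was added at 10 half-log concentrations from 0.0032 to 100 µM, in triplicate, with at most 0.3% DMSO. After 96 h, wells were PBS-washed, stained with 7 µg/ml PI and 0.1% Triton X-100, and fluorescence read at 530/620 nm. IC50 came from a 4-parameter fit, geometric mean.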

[2] = target: T1, Androgen receptor (Rattus norvegicus, UniProt P15207); assay: Antagonist activity at GAL4-DBD fused rat androgen receptor expressed in UAS-bla 293 cells assessed as reduction in R1881-induced activation incubated for 16 hrs followed by fluorescence substrate addition and measured after 2 hrs by beta lactamase reporter gene assay; format: cell-based
T1 sequence (P15207 whole entry): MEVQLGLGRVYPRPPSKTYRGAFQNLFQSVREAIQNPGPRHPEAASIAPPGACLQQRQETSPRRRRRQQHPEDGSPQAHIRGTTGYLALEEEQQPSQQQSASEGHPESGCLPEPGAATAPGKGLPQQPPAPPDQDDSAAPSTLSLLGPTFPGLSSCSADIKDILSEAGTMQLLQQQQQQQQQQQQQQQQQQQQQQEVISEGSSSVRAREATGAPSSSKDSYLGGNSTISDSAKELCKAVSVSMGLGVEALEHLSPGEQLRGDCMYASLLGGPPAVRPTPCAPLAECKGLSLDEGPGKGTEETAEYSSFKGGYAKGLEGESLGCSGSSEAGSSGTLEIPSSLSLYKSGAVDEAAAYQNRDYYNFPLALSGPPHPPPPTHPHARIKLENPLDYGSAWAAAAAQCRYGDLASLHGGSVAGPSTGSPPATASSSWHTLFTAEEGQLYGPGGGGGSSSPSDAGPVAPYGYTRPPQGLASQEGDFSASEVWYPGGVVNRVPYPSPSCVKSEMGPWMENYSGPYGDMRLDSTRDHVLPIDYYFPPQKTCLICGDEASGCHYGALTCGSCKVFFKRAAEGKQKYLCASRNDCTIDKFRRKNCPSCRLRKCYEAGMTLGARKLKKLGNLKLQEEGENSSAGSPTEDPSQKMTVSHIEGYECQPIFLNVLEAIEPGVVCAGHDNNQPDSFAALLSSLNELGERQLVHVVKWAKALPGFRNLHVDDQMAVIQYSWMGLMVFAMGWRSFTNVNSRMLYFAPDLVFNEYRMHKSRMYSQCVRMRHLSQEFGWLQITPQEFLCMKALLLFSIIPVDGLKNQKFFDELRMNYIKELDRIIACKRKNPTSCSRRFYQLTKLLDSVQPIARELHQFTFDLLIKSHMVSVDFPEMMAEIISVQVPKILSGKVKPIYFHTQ

[3] = test system: CWR22R; assay: Antiproliferative activity against human 22Rv1 cells assessed as reduction in cell growth incubated for 96 hrs by propidium iodide based 2D monolayer assay; format: functional; conditions: 22Rv1, 96 h; outline: as §1
[4] = test system: VCaP; assay: Antiproliferative activity against human VCaP cells assessed as reduction in cell growth incubated for 96 hrs by propidium iodide based 2D monolayer assay; format: functional
Outline: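 VCaP cells in RPMI 1640 with 10% FCS at 37 °C, 5% CO2, seeded 4,000–20,000 cells/well and left 24 h before dosing. Compounds from DMSO stocks were diluted in half-log steps in medium, 10 concentrations 0.0032–100 μM, triplicate wells, max 0.3% DMSO. After 96 h, cells were washed, stained with 7 μg/ml propidium iodide plus 0.1% Triton X-100 for 1–2 h at room temperature, and fluorescence read at ex 530/em 620 nm.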

[5] = test system: DU-145; assay: Antiproliferative activity against human DU145 cells assessed as reduction in cell growth incubated for 96 hrs by propidium iodide based 2D monolayer assay; format: functional; conditions: DU-145, 96 h; outline: as §1

SMILES: CC(O)(COc1ccc(C#N)cc1)C(=O)Nc1ccc(C#N)c(C(F)(F)F)c1 (racemic)
- IC50 [1]: 20.9 µM
- IC50 [2]: 36 nM
- IC50 [3]: 24.8 µM
- IC50 [4]: 24.5 µM
- IC50 [5]: 44.6 µM
